Data reported in ChEMBL document CHEMBL1122246, “Analgesic narcotic antagonists. 15. Potent narcotic agonist 7 beta-(arylalkyl)-4,5 alpha-epoxymorphinans” (1983).

Tested on: Mus musculus
Test: Narcotic agonist activity using acetic acid induced writhing in the mouse upon subcutaneous administration
Type: functional
Conditions: not given
Summary of the method: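 Mouse acetic acid writhing test with subcutaneous dosing. Salt forms were given in distilled water; free bases were dissolved by adding 1 N HCl and then diluted.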

Row | Structure (SMILES) | ED50
1 | COc1ccc2c3c1O[C@H]1[C@H]4OC[C@@]4(C(O)c4ccccc4)CC4[C@@H](C2)N(C)CC[C@@]341 (stereo partly specified) | 11.9 µM/kg

Same assay, conditions: Mus musculus, sc; read-out: ED50

Row | Structure (SMILES) | ED50
2 | C=C[C@]1(CO)CC2C3Cc4ccc(OC)c5c4C2(CCN3C)C(O5)[C@@H]1O (stereo partly specified) | > 28 µmol/kg
3 | COc1ccc2c3c1OC1C(=O)[C@](C)(CCCCc4ccccc4)CC4C(C2)N(CC2CC2)CCC314 (stereo partly specified) | 2 µmol/kg
4 | CC[C@]1(CO)CC2C3Cc4ccc(OC)c5c4C2(CCN3C)C(O5)[C@@H]1O (stereo partly specified) | 2.7 µmol/kg
5 | COc1ccc2c3c1OC1[C@@H](O)[C@](C)(CCCCc4ccccc4)CC4C(C2)N(CC2CCC2)CCC341 (stereo partly specified) | 11.3 µmol/kg
6 | COc1ccc2c3c1OC1[C@H](O)[C@](CO)(CCCCCc4ccccc4)CC4C(C2)N(CC2CC2)CCC341 (stereo partly specified) | 0.4 µmol/kg
7 | COc1ccc2c3c1OC1[C@H](O)[C@](CO)(CCCCc4ccccc4)CC4C(C2)N(CC2CCC2)CCC341 (stereo partly specified) | 0.52 µmol/kg
8 | COc1ccc2c3c1OC1[C@H](O)[C@](CO)(CCCCCc4ccccc4)CC4C(C2)N(C)CCC341 (stereo partly specified) | 2.3 µmol/kg
9 | COc1ccc2c3c1OC1[C@H](O)[C@](CO)(CCCc4ccccc4)CC4C(C2)N(C)CCC341 (stereo partly specified) | 0.39 µmol/kg
10 | COc1ccc2c3c1OC1[C@H](O)[C@@](/C=C/Cc4ccccc4)(CO)CC4C(C2)N(C)CCC341 (stereo partly specified) | 1.1 µmol/kg
11 | CN1CCC23c4c5ccc(O)c4OC2[C@H](O)[C@](CO)(CCCCCc2ccccc2)CC3C1C5 (stereo partly specified) | 12 µmol/kg
12 | CN1CCC23c4c5ccc(O)c4OC2[C@H](O)[C@](CO)(CCCCCCc2ccccc2)CC3C1C5 (stereo partly specified) | > 19 µmol/kg
13 | COc1ccc2c3c1OC1[C@H](O)[C@](CO)(CCc4ccccc4)CC4C(C2)N(CC2CCC2)CCC341 (stereo partly specified) | 0.7 µmol/kg
14 | COc1ccc2c3c1OC1[C@H](O)[C@](CO)(CCCCCc4ccccc4)CC4C(C2)N(CC2CCC2)CCC341 (stereo partly specified) | 0.3 µmol/kg
15 | OC[C@@]1(CCCCCc2ccccc2)CC2C3Cc4ccc(O)c5c4C2(CCN3CC2CC2)C(O5)[C@@H]1O (stereo partly specified) | > 19 µmol/kg
16 | OC[C@@]1(CCCc2ccccc2)CC2C3Cc4ccc(O)c5c4C2(CCN3CC2CC2)C(O5)[C@@H]1O (stereo partly specified) | 0.47 µmol/kg
17 | OC[C@@]1(CCCc2ccccc2)CC2C3Cc4ccc(O)c5c4C2(CCN3CC2CCC2)C(O5)[C@@H]1O (stereo partly specified) | 0.57 µmol/kg
18 | OC[C@@]1(CCCCCc2ccccc2)CC2C3Cc4ccc(O)c5c4C2(CCN3CC2CCC2)C(O5)[C@@H]1O (stereo partly specified) | > 18 µmol/kg
19 | OC[C@@]1(CCCCc2ccccc2)CC2C3Cc4ccc(O)c5c4C2(CCN3CC2CCC2)C(O5)[C@@H]1O (stereo partly specified) | 21.3 µmol/kg
20 | C[C@@]1(CCc2ccccc2)CC2C3Cc4ccc(O)c5c4C2(CCN3CC2CCC2)C(O5)C1=O (stereo partly specified) | 0.04 µmol/kg
21 | COc1ccc2c3c1OC1[C@H](O)[C@](CO)(CCCCc4ccccc4)CC4C(C2)N(CC2CC2)CCC341 (stereo partly specified) | 0.22 µmol/kg
22 | COc1ccc2c3c1OC1[C@H](O)[C@](CO)(CCc4ccccc4)CC4C(C2)N(CC2CC2)CCC341 (stereo partly specified) | 0.61 µmol/kg
23 | COc1ccc2c3c1OC1[C@@H](O)[C@](C)(CCc4ccccc4)CC4C(C2)N(CC2CCC2)CCC341 (stereo partly specified) | 1 µmol/kg

Row | Structure (SMILES) | ED50
24 | COc1ccc2c3c1OC1[C@H](O)[C@@](/C=C/CCCCc4ccccc4)(CO)CC4C(C2)N(C)CCC341 (stereo partly specified) | 13.9 µmol/kg
25 | COc1ccc2c3c1OC1[C@@H](O)[C@](C)(CCCCc4ccccc4)CC4C(C2)N(CC2CC2)CCC341 (stereo partly specified) | 0.5 µmol/kg
26 | CCCC[C@]1(CO)CC2C3Cc4ccc(OC)c5c4C2(CCN3C)C(O5)[C@@H]1O (stereo partly specified) | 13.7 µmol/kg
27 | COc1ccc2c3c1O[C@H]1[C@H](O)[C@](CO)(C(O)c4ccccc4)CC4[C@@H](C2)N(C)CC[C@@]341 (stereo partly specified) | 2.3 µmol/kg
28 | COc1ccc2c3c1O[C@H]1[C@H]4OC[C@@]4(C(O)c4ccccc4)CC4[C@@H](C2)N(C)CC[C@@]341 (stereo partly specified) | 6.8 µmol/kg
29 | COc1ccc2c3c1OC1[C@H]4OC[C@@]4(CCCc4ccccc4)CC4C(C2)N(CC2CCC2)CCC341 (stereo partly specified) | 4.4 µmol/kg
30 | COc1ccc2c3c1OC1[C@H]4OC[C@@]4(CCc4ccccc4)CC4C(C2)N(CC2CCC2)CCC341 (stereo partly specified) | > 16 µmol/kg
31 | Oc1ccc2c3c1OC1[C@H]4OC[C@@]4(CCCCc4ccccc4)CC4C(C2)N(CC2CC2)CCC341 (stereo partly specified) | 0.015 µmol/kg
32 | COc1ccc2c3c1OC1[C@H]4OC[C@@]4(CCCCc4ccccc4)CC4C(C2)N(CC2CCC2)CCC341 (stereo partly specified) | 2.8 µmol/kg
33 | CN1CCC23c4c5ccc(O)c4OC2[C@H]2OC[C@@]2(CCCCCc2ccccc2)CC3C1C5 (stereo partly specified) | 0.028 µmol/kg
34 | CN1CCC23c4c5ccc(O)c4OC2[C@H]2OC[C@@]2(CCc2ccccc2)CC3C1C5 (stereo partly specified) | 0.048 µmol/kg
35 | COc1ccc2c3c1OC1[C@H]4OC[C@@]4(CCCc4ccccc4)CC4C(C2)N(C)CCC341 (stereo partly specified) | 0.046 µmol/kg
36 | CN1CCC23c4c5ccc(O)c4OC2[C@H]2OC[C@@]2(CCCCc2ccccc2)CC3C1C5 (stereo partly specified) | 0.024 µmol/kg
37 | COc1ccc2c3c1OC1[C@H]4OC[C@@]4(CCCCCc4ccccc4)CC4C(C2)N(C)CCC341 (stereo partly specified) | 1.3 µmol/kg
38 | COc1ccc2c3c1OC1[C@H]4OC[C@@]4(CCc4ccccc4)CC4C(C2)N(C)CCC341 (stereo partly specified) | 0.9 µmol/kg
39 | Oc1ccc2c3c1OC1[C@H]4OC[C@@]4(CCCc4ccccc4)CC4C(C2)N(CC2CCC2)CCC341 (stereo partly specified) | 0.06 µmol/kg
40 | CN1CCC23c4c5ccc(O)c4OC2[C@H]2OC[C@@]2(CCCc2ccccc2)CC3C1C5 (stereo partly specified) | 0.019 µmol/kg
41 | COc1ccc2c3c1OC1[C@H]4OC[C@@]4(CCCCc4ccccc4)CC4C(C2)N(C)CCC341 (stereo partly specified) | 0.005 µmol/kg
42 | COc1ccc2c3c1OC1[C@H]4OC[C@@]4(CCCCc4ccccc4)CC4C(C2)N(CC2CC2)CCC341 (stereo partly specified) | 0.61 µmol/kg
43 | COc1ccc2c3c1OC1[C@H](O)[C@](CO)(CCCCCCc4ccccc4)CC4C(C2)N(C)CCC341 (stereo partly specified) | 4.5 µmol/kg
44 | COc1ccc2c3c1OC1[C@H](O)[C@](CO)(CCCCc4ccccc4)CC4C(C2)N(C)CCC341 (stereo partly specified) | 0.014 µmol/kg
45 | OC[C@@]1(CCCCc2ccccc2)CC2C3Cc4ccc(O)c5c4C2(CCN3CC2CC2)C(O5)[C@@H]1O (stereo partly specified) | 11 µmol/kg

Row | Structure (SMILES) | ED50
46 | C[C@@]1(CCCCc2ccccc2)CC2C3Cc4ccc(O)c5c4C2(CCN3CC2CC2)C(O5)C1=O (stereo partly specified) | 0.11 µmol/kg
47 | COc1ccc2c3c1OC1[C@H](O)[C@@](C=CCCCc4ccccc4)(CO)CC4C(C2)N(C)CCC341 (stereo partly specified) | 4 µmol/kg
48 | OC[C@@]1(CCc2ccccc2)CC2C3Cc4ccc(O)c5c4C2(CCN3CC2CC2)C(O5)[C@@H]1O (stereo partly specified) | 0.95 µmol/kg
49 | CN1CCC23c4c5ccc(O)c4OC2[C@H](O)[C@](CO)(CCCCc2ccccc2)CC3C1C5 (stereo partly specified) | 0.003 µmol/kg
50 | COc1ccc2c3c1OC1C(=O)[C@](C)(CCc4ccccc4)CC4C(C2)N(CC2CCC2)CCC314 (stereo partly specified) | 0.19 µmol/kg
51 | COc1ccc2c3c1OC1[C@H](O)[C@](CO)(CCCc4ccccc4)CC4C(C2)N(CC2CC2)CCC341 (stereo partly specified) | 0.13 µmol/kg
52 | COc1ccc2c3c1OC1[C@H](O)[C@](CO)(CCCc4ccccc4)CC4C(C2)N(CC2CCC2)CCC341 (stereo partly specified) | 0.04 µmol/kg
53 | C[C@@]1(CCCCc2ccccc2)CC2C3Cc4ccc(O)c5c4C2(CCN3CC2CCC2)C(O5)C1=O (stereo partly specified) | 0.17 µmol/kg
54 | COc1ccc2c3c1OC1C(=O)[C@](C)(CCCCc4ccccc4)CC4C(C2)N(CC2CCC2)CCC314 (stereo partly specified) | 5.6 µmol/kg
55 | CN1CCC23c4c5ccc(O)c4OC2[C@H](O)[C@](CO)(CCc2ccccc2)CC3C1C5 (stereo partly specified) | 0.004 µmol/kg
56 | COc1ccc2c3c1OC1[C@H](O)[C@](CO)(CCc4ccccc4)CC4C(C2)N(C)CCC341 (stereo partly specified) | 0.028 µmol/kg
57 | CN1CCC23c4c5ccc(O)c4OC2[C@H](O)[C@](CO)(CCCc2ccccc2)CC3C1C5 (stereo partly specified) | 0.85 µmol/kg
58 | OC[C@@]1(CCc2ccccc2)CC2C3Cc4ccc(O)c5c4C2(CCN3CC2CCC2)C(O5)[C@@H]1O (stereo partly specified) | 2.5 µmol/kg
59 | CCCC[C@]1(CO)CC2C3Cc4ccc(O)c5c4C2(CCN3C)C(O5)[C@@H]1O (stereo partly specified) | 0.56 µmol/kg
60 | COc1ccc2c3c1OC1C4OC[C@@]4(CCc4ccccc4)CC4C(C2)N(CC2CC2)CCC341 (single isomer, unassigned) | 0.57 µmol/kg
61 | Oc1ccc2c3c1OC1C4OC[C@@]4(CCc4ccccc4)CC4C(C2)N(CC2CCC2)CCC341 (single isomer, unassigned) | 0.39 µmol/kg
62 | Oc1ccc2c3c1OC1C4OC[C@@]4(CCCc4ccccc4)CC4C(C2)N(CC2CC2)CCC341 (single isomer, unassigned) | 0.003 µmol/kg
63 | Oc1ccc2c3c1OC1C4OC[C@@]4(CCCCc4ccccc4)CC4C(C2)N(CC2CCC2)CCC341 (single isomer, unassigned) | 0.05 µmol/kg
64 | Oc1ccc2c3c1OC1C4OC[C@@]4(CCc4ccccc4)CC4C(C2)N(CC2CC2)CCC341 (single isomer, unassigned) | 0.04 µmol/kg
65 | COc1ccc2c3c1O[C@H]1[C@@H](O)C=C[C@H]4[C@@H](C2)N(C)CC[C@@]341 [CODEINE] | 10.3 µmol/kg
66 | COc1ccc2c3c1O[C@H]1C(=O)CC[C@H]4[C@@H](C2)N(C)CC[C@]314 [HYDROCODONE] | 2.4 µmol/kg
